Experimental findings from ChEMBL document CHEMBL3045526, “Tailoring the structure of aminobisphosphonates to target plant P5C reductase” (J Agric Food Chem, 2008) are described below.

Molecules are shown by their SMILES. Activity calls are given as the source filed them. The rule behind the calls is not given here.

Experiment [1] relates to Arabidopsis thaliana. As to the kind of experiment: Growth inhibition of Arabidopsis thaliana suspension cultured cells assessed as reduction in dry weight increase measured 8 days after compound incubation. The experiment is classed as functional. The gist of the method: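 Same A. thaliana Columbia suspension cultures, inoculated at 3.2–3.5 mg mL-1 dry weight. Filter-sterilized compounds (pH 6.0 with KOH) added at increasing concentrations once density reached 4.0 mg mL-1. After 8 days, when controls reached early stationary phase, cells were vacuum-filtered and oven-dried (90 °C, 48 h). Dry weight increase given as % of control; 50% growth-reduction concentration derived.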

In experiment [2] the test system is Arabidopsis thaliana. Kind of experiment: Growth inhibition of Arabidopsis thaliana suspension cultured cells assessed as reduction in dry weight increase at 0.2 mM measured 8 days after compound incubation in presence of exogenously supplied 10 mM glutamine and 2 mM proline. The experiment is classed as functional. The gist of the method:
(§1)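 A. thaliana Columbia suspension cells (MS medium, 0.3% sucrose, 2,4-D and BAP 0.5 mg L-1 each; 24 °C, 100 rpm, dim light). Flasks inoculated at 3.2–3.5 mg mL-1 dry weight. Inhibitor (pH 6.0) plus filter-sterilized amino acids added together at 4.0 mg mL-1. Dry weight increase after 8 days (oven, 90 °C, 48 h) given as % of untreated control. Four replicates.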

Experiment [3] has as its system Arabidopsis thaliana. Kind of experiment: Growth inhibition of Arabidopsis thaliana suspension cultured cells assessed as reduction in dry weight increase at 0.2 mM measured 8 days after compound incubation in presence of exogenously supplied 2 mM proline. It is filed as functional. The procedure, abridged: as §1
For experiment [4], the system named is Arabidopsis thaliana. Kind of experiment: Growth inhibition of Arabidopsis thaliana suspension cultured cells assessed as reduction in dry weight increase at 0.2 mM measured 8 days after compound incubation in presence of exogenously supplied 10 mM glutamine. The experiment is classed as functional. The procedure, abridged: as §1
In experiment [5] the target is T1, Pyrroline-5-carboxylate reductase (Arabidopsis thaliana, UniProt P54904).
T1 sequence (P54904 whole entry): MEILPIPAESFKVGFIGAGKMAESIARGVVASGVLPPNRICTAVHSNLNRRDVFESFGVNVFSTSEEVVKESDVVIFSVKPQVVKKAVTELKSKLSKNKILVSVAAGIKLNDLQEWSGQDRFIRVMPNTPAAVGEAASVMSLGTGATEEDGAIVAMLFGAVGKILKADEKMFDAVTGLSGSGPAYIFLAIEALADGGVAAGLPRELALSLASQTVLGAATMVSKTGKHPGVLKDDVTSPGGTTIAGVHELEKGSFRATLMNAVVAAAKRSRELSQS
Kind of experiment: Inhibition of Arabidopsis thaliana P5C assessed as reduction in NADH oxidation incubated at 35 degC up to 10 min. The procedure, abridged:
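P5C reductase partially purified from stationary-phase A. thaliana cultured cells. Forward reaction run in 100 mM Tris-HCl pH 8.0, 0.1 mM MgCl2, 2 mM DL-P5C, 0.25 mM NADH, with 0.15–0.20 nkat enzyme. A340 followed at 35 °C for up to 10 min against P5C-free blanks. Inhibitor final 5 µM–5 mM (pH 7.5–8.0), triplicate. IC50 by linear regression of % activity vs log concentration.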

As for `O=P(O)(O)C(Nc1c(Cl)cccc1Cl)P(=O)(O)O` [2,6-DICHLOROPHENYLAMINOMETHYLENEBISPHOSPHONIC ACID], the “growth inhibition (GI)” value with Arabidopsis thaliana [1] is “Active”.
`O=P(O)(O)C(Nc1cc(Cl)cc(Cl)c1)P(=O)(O)O` [(3,5-DICHLOROPHENYLAMINO)METHYLENEDIPHOSPHONIC ACID]: the “growth inhibition (GI)” value with Arabidopsis thaliana [2] was “inactive”. Besides, in the experiment with Arabidopsis thaliana [1] (192 h), the GI50 (usually the concentration at which growth is held to half of that of the control) was determined as 0.24 mM. The “growth inhibition (GI)” value in the experiment on Arabidopsis thaliana [3] and in the experiment on Arabidopsis thaliana [4] was “Active” throughout.
Regarding `O=P(O)(O)C(N1CCCCCC1)P(=O)(O)O` [N-(HEXAMETHYLENEIMINO)METHYLENEBISPHOSPHONIC ACID], the IC50 (commonly the point on the concentration scale where inhibition reaches its midpoint) in experiment [5] was determined as 74.4 mM.
As to `Cc1cc(C)cc(NC(P(=O)(O)O)P(=O)(O)O)c1` [3,5-DIMETHYLPHENYLAMINOMETHYLENEBISPHOSPHONIC ACID], the IC50 in experiment [5] was determined as 1.07 mM.
For the compound `O=P(O)(O)C(Nc1cccc(Cl)c1Cl)P(=O)(O)O` [2,3-DICHLOROPHENYLAMINOMETHYLENEBISPHOSPHONIC ACID], the “growth inhibition (GI)” value in the experiment with Arabidopsis thaliana [1] is “Active”.
`O=P(O)(O)C(N1CCCCCCC1)P(=O)(O)O` [N-(HEPTAMETHYLENEIMINO)METHYLENEBISPHOSPHONIC ACID]: the IC50 in experiment [5] stood at 533 mM.
